This is a sample that favours compounds with a hit; in the whole collection about 2% have one here.
DENV2 CPE rescue = inhibitors of DENV2 cytopathic effect; DENV2-infected cells, cytopathic effect rescue, plate reader; CPE inhibition, % at 9.99 µM; 350,000 tested, 1.7% active; AID 651640; in the data active = CPE inhibition above about 20%, passing the limit was not always enough; tested in BHK-21 cells;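 also: 0% = median of neutral control wells and 100% = median of positive control wells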
XiGFP reactiv = reactivates the inactive X chromosome in mouse fibroblasts; activation, % at 7.58 µM; 360,000 tested, 0.055% active; XiGFP mouse fibroblasts, % GFP-positive cells imaging, 3 d; cells co-treated with 5-aza-dC sensitizer; scaled so ellipticine positive control = 100%;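 active = mean normalized replicate activation at least 10% and every replicate at or above 10%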;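 also: 0% = median of on-plate neutral control wells and 100% = ellipticine 6 µM median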
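assay system = SV40-immortalized XiGFP fibroblast cells, line 68-5-11 | buffer or medium = DMEM plus 5-aza-dC sensitizer | doses = single-point pinned compound dosing | times = 3-day compound exposure, then 15 min fixation at room temperature | benchmarks = positive control ellipticine, 6 µM final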
CASP6 VEID inh = blocks human caspase-6 cleavage activity; purified caspase-6, Z-VEID-R110 cleavage fluorescence; P55212; inhibition, % at 12.5 µM; 350,000 tested, 0.53% active;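 active = mean inhibition across replicates at least about 35%, with every replicate also reaching that limit, limit read from the data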;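 also: 0% = median of neutral control wells and 100% = no fluorescence left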
Target sequence (P55212 24-179 limits assumed): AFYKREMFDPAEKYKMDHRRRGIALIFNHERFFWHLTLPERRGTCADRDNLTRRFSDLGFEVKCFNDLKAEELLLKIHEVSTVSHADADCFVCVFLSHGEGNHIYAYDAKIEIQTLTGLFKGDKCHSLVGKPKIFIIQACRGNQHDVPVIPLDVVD
Target sequence (P55212 194-293 limits assumed): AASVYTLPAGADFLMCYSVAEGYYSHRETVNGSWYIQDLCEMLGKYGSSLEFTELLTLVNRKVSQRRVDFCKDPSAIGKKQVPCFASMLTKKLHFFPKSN
CaV13 ICDI inh = Primary screen for inhibitors of IQ motif and Ca2+-dependent inactivation inhibitor domain binding in CACNA1D, Förster resonance energy transfer in living cells, … | HEK cells, CFP/YFP FRET ICDI-IQ, plate reader, 10 min; percent FRET-ratio fall versus neutral wells | inhibition, % at 12.3 µM | 340,000 tested, 0.098% active;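 active = mean replicate inhibition of at least 30% and at least 1% of replicates passing that level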;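 also: 0% = median of the neutral control wells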
FN deposition inh = fibronectin deposition inhibition | AH1F fibroblasts, Alexa488-fibronectin deposition fluorescence, overnight | inhibition, % at 12.6 µM | AID 743247 | 350,000 tested, 0.086% active;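 active = mean inhibition across replicates of 30% or more, regardless of how many single replicates reach that level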;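 also: positive control wells lacked labelled fibronectin entirely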
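Material – AH1F fibroblast monolayer, labelled fibronectin deposition · Reagent – labelled fibronectin 24 nM · Timing – 1 h adhesion, overnight exposure · Measured by – fluorescence at 485 nm excitation, 525 nm emission · Read-out – inhibition of fibronectin deposition signal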
Numbers without * were called inactive; ? = inconclusive; / = no result given; ! = not confirmed by another sample.

SMILES	DENV2 CPE rescue	XiGFP reactiv	CASP6 VEID inh	CaV13 ICDI inh	FN deposition inh
CC(=O)N(C)C[C@H]1Oc2ncc(-c3cccc(C#N)c3)cc2C(=O)N([C@H](C)CO)C[C@H]1C	-3	-1	-1	/	-4
O=C(CCc1c[nH]c2ccccc12)OCC(=O)c1ccccc1	0	0	-3	36*	-1
CC(NC(=O)C1CCN(S(=O)(=O)c2ccc3nc4c(c(C(=O)O)c3c2)CCCC4)CC1)c1ccccc1 (stereo not drawn)	-6	0	52*	-3	11
COc1ccc(CCNC(=O)COC(=O)c2ccc([N+](=O)[O-])o2)cc1	-4	0	59*	-5	-9
C/C(CC(=O)Nc1ccc2c(c1)OCCO2)=N\NC(=O)Cc1ccccc1	-1	0	4	-6	2
CSc1nc(Cl)c(Br)c(Nc2c[nH]c(=O)[nH]c2=O)n1	52*	0	5	-10	2
CCOc1ncccc1C(=O)OCC(=O)NCc1ccc(C(=O)OC)cc1	67*	0	-2	-16	-4
COc1ccc(S(=O)(=O)N(C)C[C@@H]2OCc3cn(nn3)CCCC(=O)N([C@H](C)CO)C[C@@H]2C)cc1	/	-1	/	/	3
CCOC(=O)C1CCCN(CCCc2ccccc2)C1 (stereo not drawn)	-1	0	0	38*!	1
CCCCCCCNC(=O)C1(CC2CC(c3ccccc3)=NO2)CCN(C(=O)c2ccccc2)CC1 (stereo not drawn)	24*	0	2	-10	-7
O=C(O)c1cccc(Nc2nc(-c3cc4ccccc4oc3=O)cs2)c1	-2	0	4	77*	-3
COCC(=O)N(C[C@H]1N[C@H](CO)[C@@H]1c1ccc(-c2cccnc2)cc1)C(C)C	6	0	0	/	-7
c1ccc(-c2cc3ccccc3[nH]2)cc1	27*	0	-3	-4	-6
O=C(NC1CC1)c1cccc(NC(=O)c2cc(S(=O)(=O)N3CCOCC3)ccc2Cl)c1	94*	0	1	-4	-3
CCN(c1ccccc1)S(=O)(=O)c1ccc(OC)c(NC(=O)CNC)c1	3	0	1	-5	2
O=C1CC(c2ccc(O)cc2)Oc2cc(O)cc(O)c21 (stereo not drawn)	3	0	1	-5	2
CCC(C)[C@H]1CNCCN1CCc1cc(C(F)(F)F)cc(C(F)(F)F)c1 (stereo partly drawn)	44*	1	/	-5	-2
C[C@H]1CN([C@@H](C)CO)C(=O)Cc2cc(NS(=O)(=O)c3ccc(Cl)cc3)ccc2O[C@H]1CN(C)S(=O)(=O)c1ccc(Cl)cc1	-3	0	3	/	/
Cc1cc(C(=O)NNC(=O)/C=C/c2ccco2)c(C)o1	-2	1	52*	-6	-7
C[C@@H]1CN([C@H](C)CO)C(=O)c2cc(/C=C/c3ccccc3)cnc2O[C@H]1CN(C)Cc1cccnc1	-7	-1	1	/	/
Cc1noc(C)c1NC(=O)Nc1cccc2c1O[C@@H](CN(C)S(=O)(=O)c1ccc(Cl)cc1)[C@H](C)CN([C@@H](C)CO)C2=O	7	0	5	/	/
O=C(N[C@@H]1CC[C@H](CC(=O)N2CCN(c3ccccc3)CC2)O[C@H]1CO)c1ccccc1	?	-1	-5	/	/
CCN1[C@H](C(=O)OC)[C@@H](CO)[C@@H]2Cn3c(ccc(-c4cccc(C(=O)N(C)C)c4)c3=O)[C@@H]21	7	0	2	/	/
O=C(c1ccc(F)cc1)N1CC(=O)N2[C@H](CO)[C@H](c3ccc(-c4ccccc4)cc3)[C@H]2C1	24*	0	-2	/	/
CCCC[C@@H](O)C1=C(C)Cn2c(=O)n(-c3ccccc3)c(=O)n2[C@H]1CO	-7	/	-3	/	/
SMILES	DENV2 CPE rescue	XiGFP reactiv	CASP6 VEID inh	CaV13 ICDI inh	FN deposition inh
O=C(C[C@@H]1C=C[C@@H](NC(=O)c2ccccn2)[C@@H](CO)O1)NCc1cccc(F)c1	-4	0	-4	/	-8
COc1ccc(-c2csc(C(C)(O)c3ccc(F)c(F)c3)n2)cc1OC (stereo not drawn)	21*	0	8	-4	-1
O=C(CCN1C(=O)S/C(=C\c2ccc(Cl)cc2)C1=O)Nc1ccc(C(=O)O)cc1	?	0	-3	-7	0
COC(=O)c1cc(S(=O)(=O)N2CCOCC2)c(Cl)cc1N1CCOCC1	/	/	/	-9	/
O=c1c(OC2OC(CO)C(O)C(O)C2OC2OC(CO)C(O)C(O)C2O)c(-c2ccc(O)cc2)oc2cc(O)cc(O)c12 (stereo not drawn)	19	/	46*	/	/
CN(CC(=O)Nc1ccccc1C(=O)NC1CC1)Cc1ccccc1F	78*	0	-6	-5	-4
CCC(=O)Nc1ccc2c(c1)C(=O)N(C)C[C@@H](OC)[C@H](C)CN(C(=O)COC)[C@@H](C)CO2	21*	1	0	/	-9
COCC(=O)N[C@H]1C=C[C@@H](CC(=O)NCc2ccc(Cl)cc2)O[C@H]1CO	/	0	/	/	-3
CCN(CC)CCCNC(CC(=O)Nc1cccc([N+](=O)[O-])c1)C(=O)O (stereo not drawn)	30*	0	-23	-5	11
COC(=O)c1c(CCl)noc1C(=O)NCC1CCCO1 (stereo not drawn)	33*	0	-1	-10	9
CCCC(=O)N1CC2(C1)CN(C(=O)C1CCCCC1)[C@@H](CO)c1[nH]c3cc(OC)ccc3c12	22*	0	-3	/	/
C[C@H](CO)N1C[C@H](C)[C@@H](CN(C)C(=O)Nc2ccccc2)Oc2ccc(NS(=O)(=O)c3ccc(F)cc3)cc2C1=O	2	0	3	-3	-4
C[C@H](CO)N1C[C@H](C)[C@@H](CN(C)Cc2ccccc2)Oc2c(NS(=O)(=O)c3ccc(Cl)cc3)cccc2C1=O	1	0	2	/	/
CCN1CCN(C(=O)/C=C/c2ccc3c(c2)OCO3)CC1	11	0	-4	-7	/
Cc1ccc(S(=O)(=O)CCC(=O)OCC(=O)Nc2cccc(S(=O)(=O)N3CCCCC3)c2)cc1	-2	1	7	58*	-3
CC(NC(=O)CSc1ccc(S(=O)(=O)N2CCOCC2)cn1)c1ccc(Cl)cc1Cl (stereo not drawn)	8	0	0	-3	30*
COc1ccc(CN(C)C[C@@H]2OCCCC[C@@H](C)Oc3ccc(NS(=O)(=O)c4cn(C)cn4)cc3C(=O)N([C@H](C)CO)C[C@@H]2C)cc1	61*	0	-1	/	/
C[C@@H]1CN([C@@H](C)CO)C(=O)c2ccccc2-c2ccccc2CO[C@@H]1CN(C)Cc1ccc2c(c1)OCO2	-1	0	3	/	-2

Assay outcomes as filed in PubChem.
